Format in all cases: functional
One assay concerns Escherichia coli. The assay can be described thus: Antibacterial activity against Escherichia coli after 18 to 24 hrs by broth microdilution method. The method in brief: (§1)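 Broth microdilution per CLSI; compounds dissolved in DMSO at 10 mg/mL stock, serially diluted in Mueller Hinton Broth, mixed with equal volume of bacterial inoculum (final […]); incubated 37 °C for 18–24 h; MIC taken as lowest concentration preventing visible growth; duplicate determinations.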
(In broth dilution the organism is exposed to a series of concentrations in liquid medium.)

Another assay relates to Klebsiella pneumoniae. Put plainly: Antibacterial activity against Klebsiella pneumoniae after 18 to 24 hrs by broth microdilution method. In short, it runs like this:
as §1

In a further assay the test system is Candida albicans. The assay can be described thus: Antifungal activity against Candida albicans after 48 hrs by NCCLS method. In short, it runs like this: (§2)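 NCCLS yeast broth dilution; inocula from 48 h, 35 °C Sabouraud agar cultures diluted to 10⁶ CFU/mL; compounds from 10 mg/mL DMSO stock serially diluted in RPMI-1640, added to equal volume of fungal suspension in round-bottom microplates; incubated 35 °C for 48–72 h; MIC in duplicate.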

In another assay the test system is Pseudomonas aeruginosa. The assay can be described thus: Antibacterial activity against Pseudomonas aeruginosa after 18 to 24 hrs by broth microdilution method. In short, it runs like this:
as §1

For a further assay, the system named is Enterococcus faecalis. Put plainly: Antibacterial activity against Enterococcus faecalis after 18 to 24 hrs by broth microdilution method. In short, it runs like this: as §1
Assay [1] has as its system Stenotrophomonas maltophilia. The assay can be described thus: Antibacterial activity against Stenotrophomonas maltophilia after 18 to 24 hrs by broth microdilution method. In short, it runs like this: as §1
In another assay the test system is Acinetobacter baumannii. The assay can be described thus: Antibacterial activity against Acinetobacter baumannii after 18 to 24 hrs by broth microdilution method. In short, it runs like this:
as §1

Assay [2] relates to Staphylococcus epidermidis. Put plainly: Antibacterial activity against Staphylococcus epidermidis after 18 to 24 hrs by broth microdilution method. The method in brief: as §1
The test system of the next assay is Enterobacter cloacae. The assay can be described thus: Antibacterial activity against Enterobacter cloacae after 18 to 24 hrs by broth microdilution method. The method in brief:
as §1

The test system of another assay is Candida tropicalis. The assay can be described thus: Antifungal activity against Candida tropicalis after 48 hrs by NCCLS method. The method in brief: as §2
The test system of assay [3] is Mycolicibacterium smegmatis. Put plainly: Antimycobacterial activity against Mycobacterium smegmatis MC2 155 after 72 hrs by broth microdilution method. The conditions noted are these: str. MC2 155, 72 h. The method in brief:
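Strains were pre-grown in Middlebrook 7H11 with OADC. The microdilution assay ran in sealed 96-well plates at 37 °C and was read after 72 h for M. smegmatis mc²155 and after 7 days for M. bovis BCG.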

The subject of assay [4] is Mycobacterium tuberculosis. Put plainly: Antimycobacterial activity against Mycobacterium tuberculosis H37Rv by twofold agar dilution method. In short, it runs like this:
(§3)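 Strains grown in Middlebrook 7H11 with OADC. Suspensions at McFarland 1 turbidity were diluted 1:10, 1:100 and 1:10,000 in Middlebrook 7H9. These were inoculated onto duplicate Middlebrook 7H11 plates containing serial concentrations of compound.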
(In agar dilution, organisms are placed on agar that contains the substance at set levels.)

The subject of assay [5] is Mycobacterium tuberculosis. The assay can be described thus: Antimycobacterial activity against Mycobacterium tuberculosis H37Ra by twofold agar dilution method. In short, it runs like this:
as §3

A further assay concerns Staphylococcus aureus. Put plainly: Antibacterial activity against Staphylococcus aureus after 18 to 24 hrs by broth microdilution method. The method in brief: as §1

In brackets after ≈: the same amount, converted by molar mass. Some results are limits rather than exact numbers.

The values below come from ChEMBL document CHEMBL1649406, “Synthesis and anti-mycobacterial activities of triazoloquinolones” (Eur J Med Chem, 2011).

In general, MIC refers to the lowest concentration that inhibits growth of the organism. A high value points to weaker potency.

`CCOC(=O)c1cn(CC2CC2)c2c(ccc3c2nnn3C)c1=O`: the MIC (in the assay with Escherichia coli; in the assay on Klebsiella pneumoniae; with Candida albicans; with Pseudomonas aeruginosa; against Enterococcus faecalis; in assay [1]) was above 64 µg/mL in each case. Further, the MIC was above 64 µg/mL against Acinetobacter baumannii; above 64 µg/mL in assay [2]; above 64 µg/mL against Enterobacter cloacae; above 64 µg/mL against Candida tropicalis; above 128 µg/mL in [3]; 64 µg/mL (≈ 196 µM) in assay [4]. Further, the minimum inhibitory concentration (MIC) in assay [5] was above 128 µg/mL; in the assay on Staphylococcus aureus, above 64 µg/mL.
For `C=C(C)Cn1cc(C(=O)O)c(=O)c2ccc3c(nnn3C)c21`, the MIC (against Escherichia coli; in the assay with Klebsiella pneumoniae; in the assay on Candida albicans; with Pseudomonas aeruginosa; against Enterococcus faecalis; in assay [1]) was above 64 µg/mL in each case. Moreover, the minimum inhibitory concentration (MIC) is above 64 µg/mL in the assay on Acinetobacter baumannii; above 64 µg/mL in [2]; above 64 µg/mL against Enterobacter cloacae; above 64 µg/mL against Candida tropicalis; 64 µg/mL (≈ 215 µM) in assay [3]; 64 µg/mL (≈ 215 µM) in assay [4]. Further, the minimum inhibitory concentration (MIC) was 32 µg/mL (≈ 107 µM) in [5] and above 64 µg/mL with Staphylococcus aureus.
For `C=C(C)Cn1cc(C(=O)OCC)c(=O)c2ccc3c(nnn3C)c21`, the MIC (against Escherichia coli; against Klebsiella pneumoniae; in the assay with Candida albicans; with Pseudomonas aeruginosa; with Enterococcus faecalis; in assay [1]) was above 64 µg/mL in each case. Also, the MIC was above 64 µg/mL in the assay on Acinetobacter baumannii; above 64 µg/mL in assay [2]; above 64 µg/mL in the assay on Enterobacter cloacae; above 64 µg/mL against Candida tropicalis; above 128 µg/mL in [3]; 64 µg/mL (≈ 196 µM) in assay [4]. The minimal inhibitory concentration (MIC) is above 128 µg/mL in assay [5] and above 64 µg/mL against Staphylococcus aureus.
`C=CCn1cc(C(=O)O)c(=O)c2ccc3c(nnn3Cc3ccccc3)c21`: the MIC (in the assay on Escherichia coli; with Klebsiella pneumoniae; in the assay on Candida albicans; in the assay on Pseudomonas aeruginosa; in the assay with Enterococcus faecalis; in [1]) was above 64 µg/mL each time. Moreover, the MIC in the assay with Acinetobacter baumannii is above 64 µg/mL; in assay [2] it was above 64 µg/mL; in the assay on Enterobacter cloacae, above 64 µg/mL; in the assay on Candida tropicalis it was above 64 µg/mL; in assay [3] it was above 128 µg/mL; in assay [4] it was 64 µg/mL (≈ 178 µM). The MIC is 4 µg/mL (≈ 11.1 µM) in assay [5] and above 64 µg/mL in the assay with Staphylococcus aureus.
For the compound `CN[C@@H]1[C@H](O[C@H]2[C@H](O[C@H]3[C@H](O)[C@@H](O)[C@H](N=C(N)N)[C@@H](O)[C@@H]3N=C(N)N)O[C@@H](C)[C@]2(O)C=O)O[C@@H](CO)[C@H](O)[C@H]1O` [STREPTOMYCIN], the MIC in [4] and in [5] was 1 µg/mL (≈ 1.72 µM) in each case.
Turning to `Cn1nnc2c3c(ccc21)c(=O)c(C(=O)O)cn3CC1CC1`, the minimum inhibitory concentration (MIC) (against Escherichia coli; in the assay on Klebsiella pneumoniae; in the assay on Candida albicans; against Pseudomonas aeruginosa; against Enterococcus faecalis; in assay [1]) was above 64 µg/mL in each case. Also, the minimum inhibitory concentration (MIC) against Acinetobacter baumannii is above 64 µg/mL; in assay [2] it was above 64 µg/mL; in the assay on Enterobacter cloacae, above 64 µg/mL; against Candida tropicalis, above 64 µg/mL; in assay [3] it was 64 µg/mL (≈ 215 µM); in [4], 32 µg/mL (≈ 107 µM). Besides, the MIC was 16 µg/mL (≈ 53.6 µM) in assay [5] and above 64 µg/mL in the assay on Staphylococcus aureus.
Regarding `O=C(O)c1cn(C2CC2)c2cc(N3CCNCC3)c(F)cc2c1=O` [CIPROFLOXACIN], the minimum inhibitory concentration (MIC) in assay [3] turned out to be 0.125 µg/mL (≈ 0.377 µM); in [4], 0.5 µg/mL (≈ 1.51 µM); in [5], 0.5 µg/mL (≈ 1.51 µM).
As to `CCCCn1cc(C(=O)O)c(=O)c2ccc3c(nnn3Cc3ccccc3)c21`, the minimum inhibitory concentration (MIC) (in the assay with Escherichia coli; against Klebsiella pneumoniae; against Candida albicans; in the assay with Pseudomonas aeruginosa; in the assay on Enterococcus faecalis; in [1]) was above 64 µg/mL in each case. The MIC against Acinetobacter baumannii was above 64 µg/mL; in assay [2], above 64 µg/mL; against Enterobacter cloacae, above 64 µg/mL; in the assay on Candida tropicalis, above 64 µg/mL; in [3] it was above 128 µg/mL; in assay [4], 64 µg/mL (≈ 170 µM). Further, the MIC was 64 µg/mL (≈ 170 µM) in assay [5] and above 64 µg/mL in the assay on Staphylococcus aureus.
For `CCCCn1cc(C(=O)OCC)c(=O)c2ccc3c(nnn3Cc3ccccc3)c21`, the MIC (against Escherichia coli; against Klebsiella pneumoniae; in the assay on Candida albicans; in the assay on Pseudomonas aeruginosa; with Enterococcus faecalis; in assay [1]) was above 64 µg/mL throughout. Besides, the MIC in the assay on Acinetobacter baumannii is above 64 µg/mL; in assay [2], above 64 µg/mL; in the assay with Enterobacter cloacae, above 64 µg/mL; in the assay with Candida tropicalis it was above 64 µg/mL; in assay [3], above 128 µg/mL; in assay [4], 64 µg/mL (≈ 158 µM). In addition, the MIC is 32 µg/mL (≈ 79.1 µM) in assay [5] and above 64 µg/mL with Staphylococcus aureus.
In the case of `Cn1nnc2c3c(ccc21)c(=O)c(C(=O)O)cn3CC1CCC1`, the MIC (against Escherichia coli; in the assay with Klebsiella pneumoniae; against Candida albicans; against Pseudomonas aeruginosa; against Enterococcus faecalis; in assay [1]) was above 64 µg/mL in each case. The MIC was above 64 µg/mL with Acinetobacter baumannii; above 64 µg/mL in assay [2]; above 64 µg/mL against Enterobacter cloacae; above 64 µg/mL in the assay with Candida tropicalis; 64 µg/mL (≈ 205 µM) in assay [3]; 32 µg/mL (≈ 102 µM) in assay [4]. The values for the minimal inhibitory concentration (MIC) (in assay [5]; against Staphylococcus aureus) were 16 µg/mL (≈ 51.2 µM) and above 64 µg/mL, respectively.
For the compound `CCOC(=O)c1cn(CC2CCC2)c2c(ccc3c2nnn3C)c1=O`, the minimal inhibitory concentration (MIC) (against Escherichia coli; against Klebsiella pneumoniae; in the assay on Candida albicans; against Pseudomonas aeruginosa; in the assay with Enterococcus faecalis; in assay [1]) was above 64 µg/mL each time. Also, the MIC against Acinetobacter baumannii was above 64 µg/mL; in assay [2], above 64 µg/mL; in the assay with Enterobacter cloacae it was above 64 µg/mL; in the assay with Candida tropicalis, above 64 µg/mL; in [3] it was above 128 µg/mL; in assay [4], 64 µg/mL (≈ 188 µM). The MIC in assay [5] was above 128 µg/mL; against Staphylococcus aureus, above 64 µg/mL.
Consider `CC[C@@H](CO)NCCN[C@@H](CC)CO` [ETHAMBUTOL], for which the results for the minimum inhibitory concentration (MIC) in assay [3], in assay [4] and in assay [5] were 0.5 µg/mL (≈ 2.45 µM), 5 µg/mL (≈ 24.5 µM) and 4 µg/mL (≈ 19.6 µM), respectively.
As for `CCn1cc(C(=O)O)c(=O)c2ccc3c(nnn3Cc3ccccc3)c21`, the MIC (with Escherichia coli; in the assay with Klebsiella pneumoniae; in the assay on Candida albicans; in the assay with Pseudomonas aeruginosa; in the assay on Enterococcus faecalis; in assay [1]) was above 64 µg/mL each time. For the same compound, the MIC with Acinetobacter baumannii is above 64 µg/mL; in [2], above 64 µg/mL; against Enterobacter cloacae, above 64 µg/mL; against Candida tropicalis it was above 64 µg/mL; in assay [3] it was 64 µg/mL (≈ 184 µM); in [4] it was 64 µg/mL (≈ 184 µM). Also, the MIC in [5] was 8 µg/mL (≈ 23 µM); in the assay with Staphylococcus aureus, above 64 µg/mL.
`CO[C@H]1/C=C/O[C@@]2(C)Oc3c(C)c(O)c4c(O)c(c(/C=N/N5CCN(C)CC5)c(O)c4c3C2=O)NC(=O)/C(C)=C\C=C\[C@H](C)[C@H](O)[C@@H](C)[C@@H](O)[C@@H](C)[C@H](OC(C)=O)[C@@H]1C` [RIFAMPIN]: the MIC in assay [3] was 8 µg/mL (≈ 9.72 µM); in assay [4], below 0.5 µg/mL; in assay [5], at most 0.06 µg/mL.
